The structures appear in SMILES notation.

One assay deals with HFF. Put plainly: Compound was evaluated for the visual cytotoxicity scored on HFF cells at time of HCMV plaque enumeration. In kind it is functional, cell-based. The note with it: Homo sapiens. The gist of the method:
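Stationary HFF cells not affected by virus in the HCMV plaque assay, inspected microscopically for cytotoxicity when plaques were counted (after 7–10 days at 37 °C). Reported as IC50.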

Assay [1] concerns Human betaherpesvirus 5. As to the kind of experiment: Compound was evaluated for the antiviral activity against HCMV determined by using Plaque assay. In kind it is functional, organism-based. Put shortly:
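Towne strain HCMV (plaque-purified P0) on HFF monolayers, about 100 PFU/cm², 2 h adsorption at 37 °C. Compounds added in growth medium, four to eight concentrations, duplicate wells. Incubated 7–10 days at 37 °C, then crystal violet stain and microscopic plaque count. Percent plaque reduction versus no-drug wells, regressed on log concentration to give IC50.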

Another assay relates to KB. Put plainly: Compound was evaluated for the inhibition of KB cell growth determined in quadruplicate assay. The note with it: Homo sapiens. In kind it is functional, cell-based. The gist of the method: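 KB cells at 3000–5000/well, compound added in quadruplicate at six to eight concentrations, 48 h at 37 °C (about two population doublings). Cells fixed with ethanol, stained with crystal violet, eluted dye read at 570 nm. IC50 from regression of percent inhibition on log concentration.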

In the next assay the test system is Human alphaherpesvirus 1. Put plainly: Compound was evaluated for the antiviral activity against HSV-1 determined by using ELISA method. Type of assay: functional, organism-based. Put shortly: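 HSV-1 (KOS strain in most experiments) at 100 PFU/well on BSC-1 cells (10 000/well), drug in quadruplicate, 3–5 days at 37 °C. Wells blocked, probed with HRP-conjugated rabbit anti-HSV-1 antibody, developed with tetramethylbenzidine and read at 450 and 570 nm. Percent absorbance reduction versus virus-only wells; IC50 from regression on log concentration.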
A general note: An ELISA detects its analyte on a solid surface through an enzyme-linked reagent.

Assay [2] deals with Human betaherpesvirus 5. As to the kind of experiment: Compound was evaluated for the antiviral activity against HCMV determined by using Yield reduction assay. Type of assay: functional. The gist of the method: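 HFF cells at 12 500 cells/well, infected with Towne HCMV at MOI 0.5–1 PFU/cell. Compounds added after adsorption, 1:3 serial dilutions spanning about 1000-fold (e.g. 100–0.14 μM), in duplicate. 7 days at 37 °C, one freeze-thaw, then progeny titred by plaque count on fresh HFF plates. Reported as IC90.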

Usually IC50 stands for the concentration needed to halve the response being measured. Low values mean inhibition by little substance, high ones a need for much substance. For `Clc1cc2nc(Br)[nH]c2cc1Cl`, the results for the IC50 in the assay with HFF, in the assay on Human betaherpesvirus 5 [1] and in the assay with KB were 21 µM, 12 µM and 56 µM, respectively.

In the case of `Clc1nc2cc(Cl)c(Cl)cc2[nH]1`, the IC50 in the assay on Human alphaherpesvirus 1 came out at 51 µM; in the assay with HFF, 24 µM; in the assay on Human betaherpesvirus 5 [1], 6.4 µM; in the assay on KB, 19 µM.

As usually defined, the IC90 is the point of the concentration-response curve where the effect stands at 90%. A low value points to greater potency. As for `OC[C@H]1O[C@H](n2c(Br)nc3cc(Cl)c(Cl)cc32)[C@@H](O)[C@H]1O`, the IC50 in the assay with Human alphaherpesvirus 1 was 130 µM; in the assay with HFF, 118 µM; in the assay with Human betaherpesvirus 5 [1], 0.7 µM; in the assay with KB, greater than 100 µM. In addition, in the assay on Human betaherpesvirus 5 [2], the IC90 turned out to be 0.2 µM.

For `CC(=O)OC[C@H]1O[C@@H](n2c(Br)nc3cc(Cl)c(Cl)cc32)[C@H](OC(C)=O)[C@@H]1OC(C)=O`, the concentration for half-maximal inhibition (IC50) in the assay with Human alphaherpesvirus 1 is greater than 100 µM; with HFF, 100 µM; in the assay with Human betaherpesvirus 5 [1] it was 1.5 µM; with KB, 25 µM. The molecule also registered an IC90 with Human betaherpesvirus 5 [2] of 0.2 µM.

Take `CC(=O)OC[C@H]1O[C@@H](n2c(Cl)nc3cc(Cl)c(Cl)cc32)[C@H](OC(C)=O)[C@@H]1OC(C)=O`: the 90% effect level with Human betaherpesvirus 5 [2] (IC90) was put at 0.2 µM. The IC50 is 100 µM in the assay on HFF, 2 µM with Human betaherpesvirus 5 [1] and greater than 100 µM in the assay with KB.

For the molecule `OC[C@H]1O[C@@H](n2c(Cl)nc3cc(Cl)c(Cl)cc32)[C@H](O)[C@@H]1O`, the IC50 was 102 µM with Human alphaherpesvirus 1, 238 µM in the assay with HFF, 2.9 µM in the assay on Human betaherpesvirus 5 [1] and 210 µM in the assay on KB. The IC90 with Human betaherpesvirus 5 [2] was found to be 1.4 µM.

For the molecule `Nc1nc2cc(Cl)c(Cl)cc2n1C1O[C@H](CO)[C@@H](O)[C@H]1O` (some centres not stated), the IC50 in the assay on Human alphaherpesvirus 1 stood at 50 µM; in the assay with HFF it was 32 µM; in the assay with Human betaherpesvirus 5 [1], 40 µM; in the assay with KB, 40 µM. Moreover, the 90% effect level in the assay on Human betaherpesvirus 5 [2] (IC90) was put at 8 µM.

For `OC[C@H]1OC(n2c(I)nc3cc(Cl)c(Cl)cc32)[C@H](O)[C@@H]1O` (some centres not stated), the IC50 was 21 µM in the assay with Human alphaherpesvirus 1, 118 µM with HFF, 30 µM in the assay on Human betaherpesvirus 5 [1] and 23 µM in the assay on KB. Also, the IC90 in the assay on Human betaherpesvirus 5 [2] worked out at 26 µM.

Turning to `OC[C@H]1OC(n2c(O)nc3cc(Cl)c(Cl)cc32)[C@H](O)[C@@H]1O` (some centres not stated), the IC50 in the assay with HFF was 100 µM; in the assay with Human betaherpesvirus 5 [1], greater than 100 µM.

`O=[N+]([O-])c1c(Cl)c(Cl)cc2c1nc(O)n2C1O[C@H](CO)[C@@H](O)[C@H]1O` (some centres not stated): the IC50 with Human alphaherpesvirus 1 was greater than 100 µM; in the assay on HFF, 100 µM; in the assay with Human betaherpesvirus 5 [1], greater than 100 µM.

On to `Nc1nc2cc(Cl)c(Cl)cc2[nH]1`, for which the IC50 with Human alphaherpesvirus 1 is greater than 100 µM; with HFF, 100 µM; with Human betaherpesvirus 5 [1] it was 100 µM; in the assay with KB, greater than 100 µM.

The molecule `OC[C@H]1O[C@@H](n2cnc3cc(Cl)c(Cl)cc32)[C@H](O)[C@@H]1O` [DICHLORORIBOBENZIMIDAZOLE] had an IC90 in the assay with Human betaherpesvirus 5 [2] of 19 µM. Besides, the half-maximal inhibitory concentration (IC50) in the assay on HFF was determined as 24 µM; in the assay on KB, 36 µM.

As to `O=C(O)P(=O)(O)O` [FOSCARNET SODIUM], in the assay on HFF, the IC50 is greater than 100 µM.

With `Nc1nc2c(ncn2COC(CO)CO)c(=O)[nH]1` [GANCICLOVIR], the 90% effect level in the assay on Human betaherpesvirus 5 [2] (IC90) was put at 1.6 µM. The IC50 in the assay with HFF and in the assay with KB was greater than 100 µM each time.

The values above are taken from ChEMBL document CHEMBL1128463, “Design, synthesis, and antiviral activity of certain 2,5,6-trihalo-1-(beta-D-ribofuranosyl)benzimidazoles” (J Med Chem, 1995).
